Screening results from PubChem.
ERb coact inh: ER-beta (human) coactivator binding inhibition. Q92731. TR-FRET ER-beta LBD / SRC1-Cy5 peptide binding; receptor agonist-loaded with 1 µM estradiol. inhibition, % at 25.6 µM. 86,000 tested, 1.3% active;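 active means compounds whose percent inhibition of the receptor-coactivator binding signal exceeds about 50% in the single-dose screen, limit read from the data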
Target sequence (Q92731 whole entry, looked up, the tested form may be a part): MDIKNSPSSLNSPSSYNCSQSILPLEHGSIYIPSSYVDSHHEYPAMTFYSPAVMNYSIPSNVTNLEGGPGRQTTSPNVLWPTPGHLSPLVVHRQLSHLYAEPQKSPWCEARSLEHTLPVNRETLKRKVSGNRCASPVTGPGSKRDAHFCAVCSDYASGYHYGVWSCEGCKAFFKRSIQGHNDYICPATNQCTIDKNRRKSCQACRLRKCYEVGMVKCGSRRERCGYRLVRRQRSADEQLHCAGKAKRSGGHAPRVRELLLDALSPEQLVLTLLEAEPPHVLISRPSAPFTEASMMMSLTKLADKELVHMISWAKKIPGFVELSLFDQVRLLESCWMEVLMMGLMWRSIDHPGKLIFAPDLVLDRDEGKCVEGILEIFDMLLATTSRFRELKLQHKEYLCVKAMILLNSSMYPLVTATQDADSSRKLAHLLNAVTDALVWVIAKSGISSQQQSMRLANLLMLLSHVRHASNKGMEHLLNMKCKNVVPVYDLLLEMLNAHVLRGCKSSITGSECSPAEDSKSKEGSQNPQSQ
Rev-RRE block: disrupts HIV-1 Rev binding to RRE RNA; P05866; Rev peptide-RRE RNA binding, FRET; inhibition, % at 8 µM; 97,000 tested, 0.79% active;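 active means inhibition above the screen-wide mean plus 3 SD, cut at about 35% in these data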
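Test system – labelled RRE RNA duplex and labelled Rev peptide · Signal – fluorescein-to-Cy5 FRET, 480 nm excitation · Evaluation – % inhibition of FRET ratio versus controls · Benchmarks – DMSO low control, neomycin B high control · Incubation – 5 min RNA-compound premix plus 15 min binding step, 25 °C · Medium – HEPES pH 7.5 salt buffer with EDTA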
ERa coact inh: ER-alpha (human) coactivator binding inhibition. inhibition, % at 25.6 µM. TR-FRET ER-alpha LBD / SRC-1 peptide, estradiol-bound. AID 629. 86,000 tested, 1.7% active. P03372; in the data active means inhibition above about 50%
sEH activator: increases human soluble epoxide hydrolase activity; purified human sEH enzymatic activity, activator screen; P34913; 91,000 tested, 0.04% active; activation, % at 2 µM; in the data active means activation above about 37%
ERa coact pot: enhances coactivator binding to human estrogen receptor alpha; P03372; TR-FRET ERalpha-LBD/SRC-Cy5 coactivator binding, 2 h; 100 = basal binding, no effect; coactivator binding (% of control), % at 25.6 µM; 86,000 tested, 1.3% active; in the data active means activity above about 200%;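 further: binding measured in presence of low estradiol as agonist stimulus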
sEH inhibitor: inhibitors of human soluble epoxide hydrolase | P34913 | recombinant human sEH enzymatic activity assay | inhibition, % at 2 µM | 91,000 tested, 0.34% active | AID 707; in the data active means inhibition above about 80%
A number is an active result; n = inactive; x = not tested or not shown; [ ] = remark or other dose. Rows were chosen to be rich in hits. Some 3.5% of all compounds tested hit in one or more screens of this group.

SMILES | ERb coact inh | Rev-RRE block | ERa coact inh | sEH activator | ERa coact pot | sEH inhibitor
CCN(CC)CCCN1C(=O)C(O)=C(C(=O)c2ccc(C)o2)C1c1ccco1 (configuration not stated) | n | n | n | n | n | n
CCCc1cc2c(=O)c(-c3ccccn3)c(C)oc2cc1O | n | x | n | x | n | x
Cc1cccc(OCc2nnc(SCc3cc(=O)n4cc(Br)ccc4n3)o2)c1 | n | x | n | x | 203.0 | x
COc1nc(-c2ccc(C)cc2)ccc1-c1noc(-c2cccnc2)n1 | n | x | n | x | 557[fluorescence artefact?] | x
CSC1=N/C(=C\c2ccccc2F)C(=O)S1 | n | n | n | n | n | n
CCOc1ccc(N2C(=O)c3cccnc3C2=O)cc1 | n | n | n | n | n | n
CCCCN(C)CCNS(=O)(=O)c1ccc2c(c1)n(C)c(=O)c(=O)n2C | n | n | n | n | n | n
CC(=O)Nc1ccc(C(=O)CSc2nnc3scc(-c4ccccc4)n23)cc1 | n | n | n | n | 232[fluorescence artefact?] | n
Cc1ccc(NC(=O)Cn2c(=O)oc3cc(S(=O)(=O)N4CCC(C)CC4)ccc32)cc1C | 61.6[fluorescence artefact?] | n | n | n | n | n
CN(C)S(=O)(=O)c1ccc(C(=O)Nc2ccc(Cl)cc2)cc1 | 64[fluorescence artefact?] | n | n | n | n | n
CCCCc1ccc(C2C(C#N)=C(N)SC(N)=C2C#N)s1 | n | 66 | n | n | n | n
COc1cc(C=O)ccc1OCCSc1ccc(C)cc1 | x | n | x | n | x | n
CCC(C)[C@H](NC(=O)NCc1ccccc1Cl)C(=O)O (some centres not stated) | n | n | n | x | n | x
O=C(Nc1cccc(C(=O)N2CCOCC2)c1)c1ccccc1 | n | n | n | n | n | n
Cc1ccc([C@@H]2C3COCC=C3C(C#N)=C(N)C2(C#N)C#N)o1 (some centres not stated) | n | 42 | n | x | n | x
O=C(O)C1Nc2c(C(=O)N3CCOCC3)cccc2C2C=CCC12 (configuration not stated) | 82.2 | n | 70.0 | n | n | n
COC(=O)CSc1nc2cc(C)cc(C)c2cc1C#N | n | n | n | n | 210 | n
CCOc1nc(C)ccc1-c1noc(-c2ccccc2OC)n1 | n | n | n | n | n | n
COc1ccc(-c2ccc(-c3noc(C4CCCCC4)n3)c(OC)n2)cc1 | n | n | n | n | n | n
CCOC(=O)Cc1nn(C)c(=O)c2ccccc12 | 63 | n | n | n | n | n
O=C(NCCC1=CCCCC1)c1ccc(F)c(S(=O)(=O)N2CCOCC2)c1 | n | n | n | n | n | 97.4
Cc1cccc(OCc2nnc(SCC(=O)Nc3ccc(C)c(C)c3)o2)c1 | n | n | n | n | 230.3 | n
C=CCn1c(O)c(C(CC)=NCc2cccnc2)c(=O)[nH]c1=O | 50 | n | n | n | n | n
COc1ccc(CNC(=O)c2cc(-c3cccs3)on2)cc1 | 51[fluorescence artefact?] | n | 76 | x | n | x
COc1cccc(C2CC(c3cccc(OC)c3)n3nc(N)nc3N2)c1 (configuration not stated) | n | x | n | x | n | x
SMILES | ERb coact inh | Rev-RRE block | ERa coact inh | sEH activator | ERa coact pot | sEH inhibitor
COc1ccccc1OCc1nnc(SCC(=O)NCc2ccco2)n1Cc1ccco1 | n | n | n | n | 207[fluorescence artefact?] | n
O=C1C(C=NCc2cccnc2)=C(O)c2ccccc21 | n | n | n | x | n | x
CCOC(=O)C(NC(=O)CC)(Nc1sc2c(c1C(=O)OC)CCN(C)C2)C(F)(F)F (configuration not stated) | n | n | n | n | n | n
CSc1nnc2c3cc(F)ccc3n(Cc3ccccc3)c2n1 | n | x | n | x | 336 | x
CC(=O)c1c(C)nc(-c2ccc3c(c2)OCO3)n1O | n | n | n | n | 667[fluorescence artefact?] | n
C/C(=N\Nc1cc(Cl)nc(C)n1)c1ccc(C)cc1 | x | n | x | 52 | x | n
O=C(CSc1ccc(Cl)cc1)Nc1ccc(N2CCN(C(=O)c3ccco3)CC2)cc1 | n | n | 64.3[fluorescence artefact?] | n | n | n
COC(=O)CSc1nc2cc(OC)ccc2cc1C#N | n | n | n | n | n | n
O=C(COC(=O)c1cccnc1SCC(=O)NCc1ccccc1)NCc1ccccc1 | n | n | n | n | 252[fluorescence artefact?] | n
Cn1cnnc1SCC(=O)Nc1ccc2nc(SCc3cccc4ccccc34)sc2c1 | n | n | n | n | n | n
